Source: ChEMBL document CHEMBL3272313, “3-Hydroxy-17-aralkylmorphinans as potential opiate receptor-site-directed alkylating agents” (J Med Chem, 1977)
Calls of active or inactive are those of the source. The rule behind the calls is not given here.

Tests used:
Mus musculus [1] = assay: Analgesic activity in sc dosed Swiss-Webster mouse after 30 mins; format: functional; conditions: 0.5 h
Mus musculus [2] = assay: Analgesic activity in Swiss-Webster mouse assessed as time required for sustainance of activity at 80 mg/kg, sc; format: functional; conditions: route subcutaneous
Mus musculus [3] = assay: Inhibition of morphine sulfate-induced analgesic activity in Swiss-Webster mouse at 80 mg/kg, sc after 1 hr; format: functional, organism-based; set-up: dose 80 mg/kg
Procedure, shortened: (§1)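 Male Swiss-Webster mice, 20–25 g. Challenge was 10 mg/kg morphine sulfate in 8–10 mice, read by the modified D'Amour–Smith test. Where block was seen, morphine ED50 (95% limits) was found by Litchfield–Wilcoxon.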

Mus musculus [4] = species: Mus musculus; assay: Narcotic agonist activity in morphine-dependent mouse assessed as suppression of abstinence; format: functional, organism-based
Procedure, shortened: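 Single-dose suppression test in morphine-dependent mice after withdrawal (method of Takemori et al.); compound given sc.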

Mus musculus [5] = assay: Ratio of morphine ED50 to compound ED50 for sc dosed Swiss-Webster mouse; format: functional
Mus musculus [6] = assay: Analgesic activity in sc dosed Swiss-Webster mouse time of peak effect; format: functional
Mus musculus [7] = assay: Analgesic activity in Swiss-Webster mouse assessed as time required for sustainance of activity at 2.7 mg/kg, sc; format: functional; conditions: route subcutaneous
Mus musculus [8] = assay: Analgesic activity in Swiss-Webster mouse assessed as time required for sustainance of activity at 15 mg/kg, sc; format: functional; conditions: route subcutaneous
Mus musculus [9] = assay: Inhibition of morphine sulfate-induced analgesic activity in Swiss-Webster mouse at 5.3 mg/kg, sc after 3 hrs; format: functional, organism-based; set-up: dose 5.3 mg/kg; procedure, shortened: as §1
Mus musculus [10] = assay: Analgesic activity in Swiss-Webster mouse assessed as time required for sustainance of activity at 5.3 mg/kg, sc; format: functional; conditions: route subcutaneous
Mus musculus [11] = assay: Analgesic activity in Swiss-Webster mouse assessed as time required for sustainance of activity at 20 mg/kg, sc; format: functional; conditions: route subcutaneous
Mus musculus [12] = assay: Analgesic activity in Swiss-Webster mouse assessed as time required for sustainance of activity at 0.81 mg/kg, sc; format: functional; conditions: route subcutaneous
Mus musculus [13] = assay: Inhibition of morphine sulfate-induced analgesic activity in Swiss-Webster mouse at 0.81 mg/kg, sc after 2.5 hrs; format: functional, organism-based; set-up: dose 0.81 mg/kg; procedure, shortened: as §1
Mus musculus [14] = assay: Analgesic activity in Swiss-Webster mouse assessed as time required for sustainance of activity at 380 mg/kg, sc; format: functional; conditions: route subcutaneous
Mus musculus [15] = assay: Inhibition of morphine sulfate-induced analgesic activity in Swiss-Webster mouse at 380 mg/kg, sc after 5.5 hrs; format: functional, organism-based; set-up: dose 380 mg/kg; procedure, shortened: as §1
Mus musculus [16] = assay: Analgesic activity in Swiss-Webster mouse assessed as time required for sustainance of activity at 100 mg/kg, sc; format: functional; conditions: route subcutaneous
Mus musculus [17] = assay: Inhibition of morphine sulfate-induced analgesic activity in Swiss-Webster mouse at 100 mg/kg, sc after 3 hrs; format: functional, organism-based; set-up: dose 100 mg/kg; procedure, shortened: as §1
Mus musculus [18] = assay: Inhibition of morphine sulfate-induced analgesic activity in Swiss-Webster mouse at 100 mg/kg, sc after 2 hrs; format: functional, organism-based; set-up: dose 100 mg/kg; procedure, shortened: as §1
Mus musculus [19] = assay: Analgesic activity in Swiss-Webster mouse assessed as time required for sustainance of activity at 2.6 mg/kg, sc; format: functional; conditions: route subcutaneous
Mus musculus [20] = assay: Inhibition of morphine sulfate-induced analgesic activity in Swiss-Webster mouse at 2.6 mg/kg, sc after 2.5 hrs; format: functional, organism-based; set-up: dose 2.6 mg/kg; procedure, shortened: as §1
Mus musculus [21] = assay: Inhibition of morphine sulfate-induced analgesic activity in Swiss-Webster mouse at 100 mg/kg, sc after 1 hr; format: functional, organism-based; set-up: dose 100 mg/kg; procedure, shortened: as §1
Mus musculus [22] = assay: Analgesic activity in Swiss-Webster mouse assessed as time required for sustainance of activity at 5 mg/kg, sc; format: functional; conditions: route subcutaneous
Mus musculus [23] = assay: Analgesic activity in Swiss-Webster mouse assessed as time required for sustainance of activity at 50 mg/kg, sc; format: functional; conditions: route subcutaneous
Mus musculus [24] = assay: Inhibition of morphine sulfate-induced analgesic activity in Swiss-Webster mouse at 50 mg/kg, sc after 2 hrs; format: functional, organism-based; set-up: dose 50 mg/kg; procedure, shortened: as §1
Mus musculus [25] = assay: Analgesic activity in Swiss-Webster mouse assessed as time required for sustainance of activity at 40 mg/kg, sc; format: functional; conditions: route subcutaneous
Mus musculus [26] = assay: Inhibition of morphine sulfate-induced analgesic activity in Swiss-Webster mouse at 40 mg/kg, sc after 3 hrs; format: functional, organism-based; set-up: dose 40 mg/kg; procedure, shortened: as §1
Mus musculus [27] = assay: Analgesic activity in Swiss-Webster mouse assessed as time required for sustainance of activity at 350 mg/kg, sc; format: functional; conditions: route subcutaneous
Mus musculus [28] = assay: Inhibition of morphine sulfate-induced analgesic activity in Swiss-Webster mouse at 350 mg/kg, sc after 2 hrs; format: functional, organism-based; set-up: dose 350 mg/kg; procedure, shortened: as §1

Row | Structure (SMILES) | ED50 (Mus musculus [1]) [mg/kg] | Time (Mus musculus [6]) [min] | Time (Mus musculus [16]) [h] | other results
1 | O=C1C=CC(=O)N1c1ccccc1CCN1CC[C@]23CCCC[C@H]2[C@H]1Cc1ccc(O)cc13 | > 100 | – | – | Time (Mus musculus [2]): 1 h; inhibition (Mus musculus [3]): Active
2 | CCOC(=O)/C=C/C(=O)Nc1ccccc1CCN1CC[C@]23CCCC[C@H]2[C@H]1Cc1ccc(O)cc13 | > 150 | – | – | –
3 | CCOC(=O)CCC(=O)Nc1ccc(CCN2CC[C@]34CCCC[C@H]3[C@H]2Cc2ccc(O)cc24)cc1 | 0.71 | 60 | – | inhibition (Mus musculus [4]): Active; Ratio ED50 (Mus musculus [5]): 4; Time (Mus musculus [7]): 4 h
4 | CCOC(=O)/C=C\C(=O)Nc1cccc(CCN2CC[C@]34CCCC[C@H]3[C@H]2Cc2ccc(O)cc24)c1 | 2.3 | 60 | – | inhibition (Mus musculus [4]): Active; Time (Mus musculus [8]): 3 h
5 | O=C(CBr)Nc1cccc(CCN2CC[C@]34CCCC[C@H]3[C@H]2Cc2ccc(O)cc24)c1 | 0.58 | 30 | – | inhibition (Mus musculus [9]): Active; Time (Mus musculus [10]): 3 h
6 | CCOC(=O)/C=C/C(=O)Nc1cccc(CCN2CC[C@]34CCCC[C@H]3[C@H]2Cc2ccc(O)cc24)c1 | 5.6 | 60 | – | inhibition (Mus musculus [4]): Active; Time (Mus musculus [11]): 3 h
7 | O=C(CBr)Nc1ccc(CCN2CC[C@]34CCCC[C@H]3[C@H]2Cc2ccc(O)cc24)cc1 | 0.13 | 30 | – | Ratio ED50 (Mus musculus [5]): 4; Time (Mus musculus [12]): 2.5 h; inhibition (Mus musculus [13]): Active
8 | CC(=O)Oc1ccc2c(c1)[C@@]13CCCC[C@H]1[C@@H](C2)N(CCc1ccccc1N1C(=O)C=CC1=O)CC3 | 11.7 | 30 | – | Time (Mus musculus [11]): 2 h
9 | CCOC(=O)/C=C/C(=O)Nc1cccc(CCCN2CC[C@]34CCCC[C@H]3[C@H]2Cc2ccc(O)cc24)c1 | 76.5 | 30 | – | Time (Mus musculus [14]): 5.5 h; inhibition (Mus musculus [15]): Active
10 | CC(=O)Oc1ccc2c(c1)[C@@]13CCCC[C@H]1[C@@H](C2)N(CCCc1ccccc1N1C(=O)C=CC1=O)CC3 | 48.4 | 30 | 3 | inhibition (Mus musculus [17]): Active
11 | CCOC(=O)CCC(=O)Nc1ccccc1CCCN1CC[C@]23CCCC[C@H]2[C@H]1Cc1ccc(O)cc13 | > 100 | – | 2 | inhibition (Mus musculus [18]): Active
12 | CCOC(=O)/C=C/C(=O)Nc1ccc(CCN2CC[C@]34CCCC[C@H]3[C@H]2Cc2ccc(O)cc24)cc1 | 1.2 | 60 | – | Ratio ED50 (Mus musculus [5]): 4; Time (Mus musculus [19]): 2.5 h; inhibition (Mus musculus [20]): Active
13 | CN1CC[C@]23c4c5ccc(O)c4O[C@H]2[C@@H](O)C=C[C@H]3[C@H]1C5.CN1CC[C@]23c4c5ccc(O)c4O[C@H]2[C@@H](O)C=C[C@H]3[C@H]1C5.O=S(=O)(O)O | 4.9 | 30 | – | –
14 | O=C(CBr)Nc1cccc(CCCN2CC[C@]34CCCC[C@H]3[C@H]2Cc2ccc(O)cc24)c1 | > 100 | – | 1 | inhibition (Mus musculus [21]): Active
15 | CC(=O)Oc1ccc2c(c1)[C@@]13CCCC[C@H]1[C@@H](C2)N(CCc1ccc(N2C(=O)C=CC2=O)cc1)CC3 | 0.59 | 30 | – | inhibition (Mus musculus [4]): Active; Time (Mus musculus [22]): 4 h
16 | CCOC(=O)CCC(=O)Nc1ccccc1CCN1CC[C@]23CCCC[C@H]2[C@H]1Cc1ccc(O)cc13 | > 100 | – | 1 | inhibition (Mus musculus [21]): Active
17 | CC(=O)Oc1ccc2c(c1)[C@@]13CCCC[C@H]1[C@@H](C2)N(CCCc1ccc(N2C(=O)C=CC2=O)cc1)CC3 | > 50 | – | – | Time (Mus musculus [23]): 2 h; inhibition (Mus musculus [24]): Active
18 | O=C(CBr)Nc1ccccc1CCCN1CC[C@]23CCCC[C@H]2[C@H]1Cc1ccc(O)cc13 | > 100 | – | 1 | inhibition (Mus musculus [21]): Active
19 | CCOC(=O)/C=C\C(=O)Nc1ccccc1CCCN1CC[C@]23CCCC[C@H]2[C@H]1Cc1ccc(O)cc13 | > 100 | – | 2 | inhibition (Mus musculus [18]): Active
20 | CCOC(=O)CCC(=O)Nc1cccc(CCCN2CC[C@]34CCCC[C@H]3[C@H]2Cc2ccc(O)cc24)c1 | 77.9 | 30 | 1 | inhibition (Mus musculus [21]): Active
21 | O=C1C=CC(=O)N1c1cccc(CCCN2CC[C@]34CCCC[C@H]3[C@H]2Cc2ccc(O)cc24)c1 | > 50 | – | – | Time (Mus musculus [23]): 2 h; inhibition (Mus musculus [24]): Active
22 | CC(=O)Oc1ccc2c(c1)[C@@]13CCCC[C@H]1[C@@H](C2)N(CCCc1cccc(N2C(=O)C=CC2=O)c1)CC3 | > 100 | – | 2 | inhibition (Mus musculus [18]): Active
23 | CCOC(=O)/C=C/C(=O)Nc1ccc(CCCN2CC[C@]34CCCC[C@H]3[C@H]2Cc2ccc(O)cc24)cc1 | 28.4 | 30 | 2 | inhibition (Mus musculus [18]): Active
24 | CCOC(=O)CCC(=O)Nc1cccc(CCN2CC[C@]34CCCC[C@H]3[C@H]2Cc2ccc(O)cc24)c1 | 6 | 60 | – | Time (Mus musculus [25]): 3 h; inhibition (Mus musculus [26]): Active
25 | O=C1C=CC(=O)N1c1cccc(CCN2CC[C@]34CCCC[C@H]3[C@H]2Cc2ccc(O)cc24)c1 | 11.4 | 30 | – | inhibition (Mus musculus [4]): Active; Time (Mus musculus [11]): 2 h
26 | CCOC(=O)/C=C\C(=O)Nc1cccc(CCCN2CC[C@]34CCCC[C@H]3[C@H]2Cc2ccc(O)cc24)c1 | > 100 | – | – | Time (Mus musculus [23]): 2 h; inhibition (Mus musculus [24]): Active
27 | CCOC(=O)CCC(=O)Nc1ccc(CCCN2CC[C@]34CCCC[C@H]3[C@H]2Cc2ccc(O)cc24)cc1 | 78.2 | 30 | 2 | inhibition (Mus musculus [18]): Active
28 | O=C(CBr)Nc1ccc(CCCN2CC[C@]34CCCC[C@H]3[C@H]2Cc2ccc(O)cc24)cc1 | > 100 | – | 1 | inhibition (Mus musculus [21]): Active
29 | CCOC(=O)/C=C/C(=O)Nc1ccccc1CCCN1CC[C@]23CCCC[C@H]2[C@H]1Cc1ccc(O)cc13 | 84 | 15 | – | Time (Mus musculus [27]): 2 h; inhibition (Mus musculus [28]): Active
30 | Br.CC1C2Cc3ccc(O)cc3C1(C)CCN2CCc1ccccc1 (centres undefined) [PHENAZOCINE HYDROBROMIDE] | 0.53 | 30 | – | –
